SR-BI DiI inh – inhibitors of mouse SR-BI mediated HDL lipid uptake; Q61009; ldlA[mSR-BI] CHO cells, DiI-HDL uptake fluorescence, 3 h; inhibition, % at 12.5 µM; 320,000 tested, 0.96% active;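 active = mean replicate inhibition of at least 70% and a set share of replicates each scoring 70 or more; inconclusive = meets just one of the two criteria; inactive = fails both criteria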;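 note: 0% = median of neutral control wells and 100% = median of positive control wells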
Target sequence (Q61009 whole entry, looked up): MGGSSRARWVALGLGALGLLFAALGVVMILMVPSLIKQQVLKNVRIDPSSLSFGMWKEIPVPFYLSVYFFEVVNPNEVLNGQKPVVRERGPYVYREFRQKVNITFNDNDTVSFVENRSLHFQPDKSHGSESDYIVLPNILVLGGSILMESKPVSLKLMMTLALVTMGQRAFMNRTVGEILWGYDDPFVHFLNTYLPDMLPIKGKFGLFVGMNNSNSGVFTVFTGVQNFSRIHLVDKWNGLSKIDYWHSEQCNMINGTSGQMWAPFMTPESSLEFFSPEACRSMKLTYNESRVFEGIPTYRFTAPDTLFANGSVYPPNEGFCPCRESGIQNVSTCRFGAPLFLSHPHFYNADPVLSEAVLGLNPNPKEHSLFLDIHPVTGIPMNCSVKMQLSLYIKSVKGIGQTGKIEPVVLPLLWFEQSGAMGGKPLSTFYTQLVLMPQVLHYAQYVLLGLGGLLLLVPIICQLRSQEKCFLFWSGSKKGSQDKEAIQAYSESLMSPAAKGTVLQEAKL
N-glyco inh – N-linked glycosylation inhibition. D54 ERlucT glycosylation luciferase reporter, 24 h; percent of 100 nM tunicamycin response. reporter increase, % at 12.5 µM. 360,000 tested, 0.23% active. AID 588692;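 active = mean luciferase reporter signal, scaled so untreated is 0 and the glycosylation-blocking control 100, at or above a set limit in every replicate; inconclusive = mean reaches the limit but not every replicate does; inactive = mean below the limit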;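 note: luciferase carries N-glycosylation sites so blocking glycosylation raises the light; 0% = median of neutral control wells and 100% = median of 100 nM tunicamycin wells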
SR-BI uptake up – activators of SR-BI mediated HDL lipid uptake; CHO ldlA[mSR-BI] cells, DiI-HDL uptake fluorescence, 3 h; 100 = double the neutral-control signal; AID 504775; activation, % at 12.5 µM; 320,000 tested, 0.096% active;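 active = mean replicate activation of at least 60% and every replicate at or above 60%; inconclusive = mean or all-replicate condition met, but not both; inactive = mean below 60% and not all replicates reaching 60%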;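 note: 0% = median plate neutral-control signal and 100% = twice that signal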
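Test system: SR-BI-overexpressing, LDLR-lacking CHO cells. Measured by: DiI fluorescence, bottom read. Medium: Ham's F12 with 0.5% BSA, HEPES 25 mM, pH 7.4. Timing: 3 h uptake period with compound, 37 °C.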
PglD DTNB – PglD (C. jejuni) enzyme inhibition; AID 602405; purified PglD enzyme, DTNB colorimetric CoA detection; 360,000 tested, 0.098% active; inhibition, % at 12.5 µM; in the data active = inhibition above about 16%, passing the limit was not always enough; inconclusive = no clear call, values can overlap the other calls
HIV Env fusion – inhibitors of HIV Env-mediated cell fusion. 360,000 tested, 1.1% active. HeLa-JRFL Env/CEM21 cell fusion, luciferase. inhibition, % at 12.3 µM;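 active = mean replicate inhibition score of at least 50 and every replicate individually at or above 50; inconclusive = only one of the two criteria met; inactive = mean below 50 and not all replicates reaching 50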;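 note: 0% = plate neutral controls and 100% = maraviroc near 300 nM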
Rtt109 Vps75 – inhibitors of Candida albicans Rtt109/Vps75 histone acetyltransferase; purified Rtt109/Vps75, ThioGlo CoA-SH fluorescence, 4 h; inhibition, % at 34.9 µM; 330,000 tested, 0.16% active; Q5AAJ8;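 active = inhibition of at least 50% in every replicate; inconclusive = best replicate reaches 50% inhibition but some replicates fall short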
DiI quench – quenches DiI-HDL fluorescence, an SR-BI assay artifact | shares compounds with SR-BI DiI inh | cell-free DiI-HDL fluorescence quenching, 30 min | AC50, µM (doses to about 35 µM), inactives show at the top dose activity change, negative = quenching | 470 tested, 20% active | AID 540326;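 active = quenching, a falling signal, with AC50 below a set limit tied to the top valid dose, actives reach about 32 µM in these data; inconclusive = no clear call, values can overlap the other calls; inactive = rising signal, and the rest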
* = called active by the depositor; ? = inconclusive; · = no result given; [ ] = dose if it differs, or a comment. Rows were chosen to be rich in hits. Some 1.9% of all compounds tested hit in one or more screens of this group.

SMILES	SR-BI DiI inh	N-glyco inh	SR-BI uptake up	PglD DTNB	HIV Env fusion	Rtt109 Vps75	DiI quench
COc1ccc(-c2cn3c(C)c(C(=O)Nc4ccncc4)sc3n2)cc1	83*	-7	-83	-6	-7	-17	·
O=C(Nc1cccc(NC(=O)c2ccccc2Cl)c1)c1ccc(F)cc1	79*	-1	-79	4	12	3	-1%
COc1cc(/C=N/NC(=O)Cc2csc(C)n2)ccc1OCC(C)C	82*	0	-82	·	14	5	-2%
Cc1noc(C)c1NC(=O)Nc1ccc2c(c1)C(=O)N([C@H](C)CO)C[C@H](C)[C@@H](CN(C)C)OCCCC[C@@H](C)O2	·	·	·	·	5[16.7 µM]	·	·
CN(C(=O)COC(=O)CCc1c[nH]c2ccccc12)c1ccccc1	-25	3	25	-6	-19	15	-5%
Cc1ccc(-c2csc(N3CCN(c4ccc5nc(-c6ccncc6)n(CCN6CCCCC6)c5c4)CC3)n2)cc1	70*	-1	-70	-3	·	2	-19%
O=C(Nc1ccc(F)cc1)N[C@@H]1CC[C@H](CCn2cc(C3(O)CCCC3)nn2)O[C@H]1CO	·	·	·	13	-6[16.7 µM]	·	·
O=C(NCCn1cc(SCc2ccccc2)c2ccccc21)c1c(F)cccc1F	?	-4	-71	2	19	-2	-12%
CC(C)NC(=O)C1(C)CN(S(C)(=O)=O)CC(=O)N1CCc1ccccc1F (stereo not given)	·	·	·	·	-12	·	·
CC(=O)c1ccccc1OCC(O)CN1CCN(CCN2C(=O)c3cccc4cccc(c34)C2=O)CC1 (stereo not given)	65	12	-65	·	-38	9	·
CC(C(=O)NCc1ccccc1)N(Cc1ccccc1Cl)C(=O)c1snc(C(N)=O)c1N (stereo not given)	84*	-3	-84	-4	7	7	2%
CCOC(=O)N=Nc1c(O)n(CC(=O)OC)c2ccccc12	-17	1	17	1	10	7	·
Cn1c(CCN2CCN(c3ccccn3)CC2)nc2cc(NS(=O)(=O)c3ccc(Cl)cc3)ccc21	73*	-7	-73	-2	-5	5	-2%
N#Cc1sc2nc(C3CC3)cc(-c3ccc(Cl)cc3)c2c1N	?	6	-71	-3	-14	7	1%
CN(C)CCCNC(=O)[C@@H]1[C@@H](CO)[C@@H]2Cn3c(cccc3=O)[C@@H]2N1C(=O)Nc1ccccc1	·	·	·	-1	·	·	·
O=C(c1ccc2c3c(cccc13)CC2)C1CCCN(Cc2cccnc2)C1 (stereo not given)	·	-1	·	1	27	-7	·
CCN(CC)S(=O)(=O)c1cccc(NC(=O)c2ccc(-n3nc(C)cc3C)cc2)c1	?	-6	-71	-2	67*	-1	·
COc1ccc(NC(=O)Nc2ccc3c(c2)C(=O)N([C@@H](C)CO)C[C@@H](C)[C@H](CN(C)S(=O)(=O)c2ccc(C)cc2)O3)cc1	·	·	·	-1	-22[16.7 µM]	·	·
CO/N=C/c1ccc(N2CCN(C(=O)c3ccc(F)cc3)CC2)c([N+](=O)[O-])c1	10	-3	-10	-3	-11	-7	·
COc1cccc2c1cc1c(=O)n(CC(=O)N3CCN(c4cccc(C)c4C)CC3)nc(C)n12	0	1	0	-2	12	4	2%
COc1ccc(/C=N/NC(=O)c2nnn(-c3nonc3N)c2-c2cccc(OC)c2)cc1	30	3	-30	0	-5	3	·
Cc1ccc(C(C(=O)NC(C)(C)C)N(Cc2cccs2)C(=O)c2ccc3c(c2)OCCO3)cc1 (stereo not given)	-12	-4	12	·	29	-1	3%
CCCCCCN1C=CC(=C2C(=O)c3ccccc3C2=O)C=C1	32	-19	-32	-4	44	15	·
COc1ccc(OCCSc2nnc(-c3cccnc3)n2N)cc1	106*	12	-106	-4	-37	1	-1%
CCOC(=O)C1CCCN(C(=O)c2cc(COc3ccc(C)nc3)on2)C1 (stereo not given)	-15	2	15	0	-16	-10	-1%
SMILES	SR-BI DiI inh	N-glyco inh	SR-BI uptake up	PglD DTNB	HIV Env fusion	Rtt109 Vps75	DiI quench
CCCNC(=O)N1[C@@H]2CN(C(=O)C3CCOCC3)c3ccccc3[C@@H]2[C@@H]1CO	·	·	·	-2	·	·	·
O=C(NCC[C@H]1CC[C@H](NS(=O)(=O)c2ccccc2)[C@@H](CO)O1)c1cc(Cl)cc(Cl)c1	·	·	·	5	2[16.7 µM]	·	·
Cc1cc(C(=O)NN=Cc2c(C)[nH]c3ccccc23)c(C)o1	11	3	-11	7	·	14	·
COc1cc(CCNC(=O)CCCn2c(=O)c3cccn3c3cccnc32)cc(OC)c1OC	28	0	-28	-2	-1	4	·
Cc1cc(=O)oc2cc(OCC(=O)N3CCN(C(=O)C4COc5ccccc5O4)CC3)c(Cl)cc12 (stereo not given)	80*	0	-80	2	-2	-1	-5%
COc1ccc(COC(=O)c2ccc(Br)c(S(=O)(=O)N3CCOCC3)c2)cc1F	74*	-5	-74	12	28	6	2%
C[C@]12CC[C@@H]3c4ccc(O)cc4CC[C@H]3[C@@H]1CC[C@@H]2O	8	1	-3	-5	7	9	·
COc1ccc(C)cc1N(CC(=O)NC1CCCC1)C(=O)Cn1nnc(-c2ccc(C)o2)n1	76*	-1	-77	-2	-1	6	-2%
CC(C)CC#Cc1ccc2c(c1)O[C@H](CN(C)C(=O)CN(C)C)[C@@H](C)CN([C@@H](C)CO)S2(=O)=O	·	·	·	-1	9[16.7 µM]	·	·
O=C(CN(C(=O)Cn1nnc(-c2ccc(F)cc2)n1)C1CCCC1)NC1CCCC1	94*	-2	-94	1	-8	-11	-2%
O=C(C[C@@H]1CC[C@H]2[C@@H](COC[C@@H](O)CN2S(=O)(=O)c2ccc(Cl)cc2)O1)N[C@H]1CCN(Cc2ccccc2)C1	·	·	·	5	·	·	·
Cc1cc(C)cc(N(CCC#N)C(=O)COC(=O)CCc2c[nH]c3ccccc23)c1	?	-1	-74	4	9	-7	-13%
CC(C)NC(=O)N(C)C[C@@H]1OCCCC[C@@H](C)Oc2ccc(NS(=O)(=O)c3ccccc3)cc2C(=O)N([C@H](C)CO)C[C@H]1C	·	·	·	-1	-90[16.7 µM]	·	·

Screening data as filed in PubChem BioAssay.
